Screening results as filed in PubChem BioAssay.
Compounds with a hit are over-represented: about 2.7% of the library has one in this group of screens.
HTRA1 inhibitor: inhibitors of human serine peptidase HTRA1; recombinant HTRA1, FP-rhodamine activity-based probe, fluorescence polarization; inhibition, % at 5.96 µM; 340,000 compounds, 0.5% hits; in the data active = inhibition above about 36%;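 note: 0% = enzyme with DMSO and 100% = wells lacking enzyme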
ABHD4 inh: inhibitors of mouse ABHD4. purified mABHD4, FP-Rh probe fluorescence polarization. inhibition, % at 8.92 µM. Q8VD66. 370,000 compounds, 0.54% hits;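 active = inhibition exceeding the mean over every tested compound plus 3 SD, cut at about 30% in these data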;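 note: 0% = plate median of compound wells and 100% = S159A mutant with DMSO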
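Assay system: wild-type mouse ABHD4 protein; compound: single nominal dose of 8.92 µM, 0.89% DMSO final; schedule: 45 min + 60 min at 25 °C; measured by: FP readout, ex 525 nm / em 598 nm; evaluation: % inhibition of FP-Rh probe binding versus controls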
TCR-CD3 inh: blocks the human TCR-CD3 interaction. AID 651800. inhibition, % at 9.4 µM. TAMRA-labeled TCR probe fluorescence, biochemical. 360,000 compounds, 0.37% hits;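 note: recombinant mutant TCR 2C K166C tagged with TAMRA read by polarization; 0% = receptor in buffer alone and 100% = receptor with positive control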
PRMT1 inh: inhibitors of human PRMT1; AID 652257; Q99873; 370,000 compounds, 1.3% hits; recombinant PRMT1, activity-based probe fluorescence polarization; inhibition, % at 2.79 µM;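 active = inhibition above about 21% made by adding two undisclosed values, limit read from the data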
SIAE inh: inhibitors of human sialic acid acetylesterase SIAE; Q9HAT2; SIAE FP-Rh probe binding, fluorescence polarization; 370,000 compounds, 0.69% hits; inhibition, % at 9.66 µM;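 active = inhibition above a cutoff: mean of compounds within the control limits plus 3 SD of those, cut at about 17% in these data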;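 note: 0% = plate median of compound wells and 100% = probe without SIAE protein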
Target sequence (Q9HAT2 whole entry, looked up): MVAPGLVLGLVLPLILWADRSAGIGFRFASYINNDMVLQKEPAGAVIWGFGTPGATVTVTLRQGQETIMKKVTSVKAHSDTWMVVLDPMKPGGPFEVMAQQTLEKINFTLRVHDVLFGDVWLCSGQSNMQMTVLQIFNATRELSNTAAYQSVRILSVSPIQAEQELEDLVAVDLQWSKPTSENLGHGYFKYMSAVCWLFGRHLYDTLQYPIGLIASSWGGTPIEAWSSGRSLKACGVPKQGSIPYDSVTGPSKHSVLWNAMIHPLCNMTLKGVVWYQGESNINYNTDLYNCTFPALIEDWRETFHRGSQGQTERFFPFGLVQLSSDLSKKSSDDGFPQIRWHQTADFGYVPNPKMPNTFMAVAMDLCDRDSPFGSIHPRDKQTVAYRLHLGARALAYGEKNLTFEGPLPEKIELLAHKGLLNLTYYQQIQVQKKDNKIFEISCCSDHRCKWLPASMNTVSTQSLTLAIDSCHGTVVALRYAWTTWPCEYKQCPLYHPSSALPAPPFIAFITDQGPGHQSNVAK
HTRA1 conf: confirmation of human HTRA1 inhibitors; shares compounds with HTRA1 inhibitor; recombinant HTRA1, FP-rhodamine activity-based probe, fluorescence polarization; inhibition, % at 5.96 µM; 1,600 compounds, 66% hits;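 active = mean inhibition over three repeats above a set limit taken from the earlier primary screen, cut at about 37% in these data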;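 note: 0% = HTRA1 with DMSO and 100% = wells lacking HTRA1; inhibitors block probe binding so polarization drops and inhibition rises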
BSA probe FL: BSA probe counter-screen for TCR-CD3 inhibitors | inhibition, % at 9.4 µM | shares compounds with TCR-CD3 inh | TAMRA-labeled BSA probe fluorescence counterscreen | AID 652035 | 1,200 compounds, 10% hits; in the data active = inhibition above about 23%;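 note: 0% = buffer low control and 100% = reference high control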
TCR-CD3 conf: confirmation of human TCR-CD3 interaction inhibitors; 1,200 compounds, 48% hits; TAMRA-labeled TCR probe fluorescence binding assay; shares compounds with TCR-CD3 inh; inhibition, % at 9.4 µM
PRMT1 inh conf: PRMT1 (human) inhibition, FP confirmation. AID 687036. inhibition, % at 2.79 µM. recombinant His-PRMT1, activity-based probe fluorescence polarization. 3,300 compounds, 42% hits. shares compounds with PRMT1 inh;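 active = mean inhibition across replicates above the hit cutoff derived for the earlier primary screen, cut at about 22% in these data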
ABHD4 confirm: ABHD4 (mouse) inhibition, FP confirmation. shares compounds with ABHD4 inh. purified mABHD4, FP-Rh probe fluorescence polarization. inhibition, % at 8.92 µM. 1,800 compounds, 55% hits. AID 720658;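 active = mean inhibition across replicates above the hit cutoff set in the primary screen, cut at about 30% in these data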;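 note: 0% = wild-type ABHD4 with DMSO and 100% = catalytically dead S159A mutant with DMSO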
* = called active by the depositor; . = not tested or not shown; + = active, no number; ! = not confirmed by another sample. Cut-off read from the data, not from the text of the source, unless noted: active = inhibition above about 19%; inactive = the rest.

SMILES | HTRA1 inhibitor | ABHD4 inh | TCR-CD3 inh | PRMT1 inh | SIAE inh | HTRA1 conf | ABHD4 confirm | others
O=C(Cc1nnc(NC(=O)c2ccccc2)s1)N/N=C\c1ccc(O)c(O)c1 | 43* | 28 | 34* | 5 | 6 | 48* | . | BSA probe FL=-11;TCR-CD3 conf=33*
COc1cccc(/C=C2/SC(=S)N(CC(=O)NNC(=O)c3ccccc3O)C2=O)c1 | 46* | -6 | 25* | 7 | -81 | 8 | . | BSA probe FL=-6;TCR-CD3 conf=46*
COC(=O)c1c(C(=O)OC)c2cccc3cc(-c4ccccc4)c4ccc1c4n32 | 39* | 36* | 10 | 1 | 8 | 58* | 35*
C=CCn1c(SCC(=O)c2ccc(O)c(O)c2)nnc1-c1cccc(OC)c1 | 38* | 25 | 20* | 3 | 1 | 67* | . | BSA probe FL=-7;TCR-CD3 conf=17
O=C1OC(Nc2cc(Br)cc3cccnc23)c2ccccc21 (centres undefined) | 45* | 88* | 37* | 31* | 34* | 13 | . | BSA probe FL=7;TCR-CD3 conf=7
CC1CCc2c(C(=O)OCC(=O)Nc3cccc(S(=O)(=O)N4CCCCCC4)c3)csc2C1 (centres undefined) | -25 | -21 | 32* | 0 | -5 | . | . | BSA probe FL=3;TCR-CD3 conf=7
C/C(=N\NC(=O)c1ccc(NS(=O)(=O)c2cccs2)cc1)c1ccc(O)cc1O | 17 | 4 | 19* | 4 | 0 | . | . | BSA probe FL=-12;TCR-CD3 conf=20*
Cc1cccc(N=C2NC(=O)/C(=C/c3cccn3C)S2)c1C | 5 | -3 | -2 | -4 | -18 | . | .
CC1=Nc2cccc3cccc(c23)N1 | 42* | 26 | 39* | 7 | 12 | 18 | . | BSA probe FL=45*;TCR-CD3 conf=23*
Cc1cc(SCC(=O)c2ccc(O)c(O)c2)n2nc(C)c(-c3ccccc3)c2n1 | 56* | 24 | 25* | 3 | 5 | 65* | . | BSA probe FL=-2;TCR-CD3 conf=48*
COc1ccc(/C=N/NC(=O)c2cccc(S(=O)(=O)N3CCCC3)c2)cc1O | 12 | -2 | -5 | -2 | 7 | . | .
CCC(=O)N1CCc2cc(Br)c(S(=O)(=O)NC3CCN(Cc4ccccc4)CC3)cc21 | . | -3 | . | -2 | 2 | . | .
Cc1ccc(N2NC(=O)/C(=C\c3cc4c(cc3[N+](=O)[O-])OCO4)C2=O)cc1C | 63* | 47* | -1 | 24* | 17 | 37* | 47*
COCCCNc1c2c3c(cccc3[nH]c1=O)C(=O)c1ccccc1-2 | 126* | 109* | 172* | + | -6 | 120* | 178* | BSA probe FL=+;TCR-CD3 conf=185*
CCOCCOC(=O)C1=C(C)Nc2ccc(C)cc2S1 | 1 | -1 | -6 | 21 | -6 | . | .
CCOC(=O)C[n+]1c(C)sc2ccc(OC)cc21 | 0 | . | . | . | . | . | .
O=C(CSc1ccc(-c2ccccn2)nn1)Nc1ccc(F)cc1F | 8 | 0 | -4 | 0 | -2 | . | .
CCOC(=O)[C@@]12CN(C(=O)OC(C)(C)C)CC=C1N(Cc1ccc(OC)cc1)C(=O)[C@H]2CC(=O)NCc1cccc(C(F)(F)F)c1 | . | 6 | . | 2 | -3 | . | .
CCCn1c(/C=N/Nc2nc3ccccc3[nH]2)nc2ccccc21 | 34 | 14 | -5 | 1 | 13 | . | .
CO[C@H]1/C=C/O[C@@]2(C)Oc3c(C)c(O)c4c(O)c(c(C=NN5CCN(C)CC5)c(O)c4c3C2=O)NC(=O)/C(C)=C\C=C\[C@H](C)[C@H](O)[C@@H](C)[C@@H](O)[C@@H](C)[C@H](OC(C)=O)[C@@H]1C | 36* | 35* | 4 | 2 | 6 | 7 | 3
NC1=CC(=O)C(=O)c2ccccc21 | 10 | 25 | 4 | 3 | -5 | . | .
COC1=C[C@H](C(=O)NCc2ccc(OC)cc2)C(C)C(c2ccccc2)CC1=O (some centres undefined) | . | -8 | . | 3 | 7 | . | .
CC1=CC(C)(C)NC(=S)N1c1ccccc1C | 0 | 5 | -1 | 6 | 0 | . | .
N#C/C(=C/c1ccc(O)c(O)c1)C(=O)NCc1ccc(Cl)cc1 | 81* | 51* | 4 | 11 | 5 | 87* | 37*
Cc1ccc(C(=O)N2CCC[C@@H]2C(=O)N2CCC[C@@H]2C(=O)NCc2ccccc2)cc1 | . | 0 | -7 | 2 | 2 | . | .
SMILES | HTRA1 inhibitor | ABHD4 inh | TCR-CD3 inh | PRMT1 inh | SIAE inh | HTRA1 conf | ABHD4 confirm | others
COc1cc(CCCN2CCNC[C@@H]2c2ccccc2)cc(OC)c1OC | -4 | -8 | 0 | -1 | 16 | . | .
COC(=O)c1ccc(C=NNC(=O)c2cc(-c3ccc(C)c(C)c3)n[nH]2)cc1 | . | -2 | . | -10 | 4 | . | .
O=S(=O)(O)Sc1ccccc1 | -1 | -10 | -1 | 13 | -3 | . | .
CN1CCc2cccc3c2[C@H]1Cc1ccc(O)c(O)c1-3 | 59* | 88* | -8 | 86* | 18*! | 50* | 28 | PRMT1 inh conf=38*
O=C1c2ccccc2C(=O)c2c(/C=C/N3CCCCC3)ccnc21 | 61* | 46* | 7 | 6 | 11 | 64* | 36*
CC1OC(Nc2cccc3ccccc23)C(O)C(O)C1O (centres undefined) | 43* | 36* | -3 | 29* | 1 | 12 | 1
COc1ccc(C)cc1NC(=O)NNC(=O)c1cc2ccccc2cc1O | 42* | 5 | 22* | -1 | 5 | 35 | . | BSA probe FL=-2;TCR-CD3 conf=26*
Cc1[nH]c2ccccc2c1/C=N/Nc1ccccc1[N+](=O)[O-] | 68* | 59* | -4 | 8 | 16 | 74* | 73*
O=C(NC(=S)NNC(=O)c1ccccc1O)c1cccnc1 | 49* | 12 | 29* | 3 | 1 | 63* | . | BSA probe FL=-2;TCR-CD3 conf=31*
CNC(=S)NNC(=O)c1cccn(Cc2ccc(Cl)c(Cl)c2)c1=O | -10 | 16 | 22* | 3 | 10 | . | . | BSA probe FL=1;TCR-CD3 conf=27*
Cc1cc(C)c(C)c(S(=O)(=O)N2CCC(C(=O)NNC(=O)c3ccccc3O)CC2)c1C | 46* | 7 | 32* | 1 | 0 | 48* | . | BSA probe FL=-6;TCR-CD3 conf=22*
CCC(c1nc2ccccc2[nH]1)n1c(C)nc2ccccc21 (centres undefined) | . | -2 | 7 | -4 | 2 | . | .
